Results taken from ChEMBL document CHEMBL1134286, “Novel erythromycin derivatives with aryl groups tethered to the C-6 position are potent protein synthesis inhibitors and active against multidrug-resistant respiratory pathogens” (J Med Chem, 2001).
Values after ≈ are worked out from the molar mass of the structure shown.

Assays:
Format in all cases: functional
Staphylococcus aureus [1] = assay: Minimum inhibitory concentration against Staphylococcus aureus A 5177 MLSB-i
Outline: (§1)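 MICs were determined by agar dilution following National Committee for Clinical Laboratory Standards recommendations. Values are in µg/mL.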

Staphylococcus aureus [2] = assay: Minimum inhibitory concentration against Staphylococcus aureus A 5278 MLSB-c; outline: as §1
[3] = Minimum inhibitory concentration against Streptococcus pyogenes PIU2548 efflux; outline: as §1
Streptococcus pneumoniae [4] = assay: Minimum inhibitory concentration against Streptococcus pneumoniae 5649 efflux; outline: as §1
[5] = Minimum inhibitory concentration against Streptococcus pneumoniae 5737 MLSB; outline: as §1
Streptococcus pneumoniae [6] = assay: Minimum inhibitory concentration against Streptococcus pneumoniae ATCC 6303 Ery-S; outline: as §1
[7] = Minimum inhibitory concentration against Streptococcus pyogenes 930MLSB; outline: as §1
Staphylococcus aureus [8] = assay: Minimum inhibitory concentration against Staphylococcus aureus ATCC 6538PEry-S; details: ATCC 6538P; outline: as §1
[9] = Minimum inhibitory concentration against Streptococcus pyogenes EES 61 Ery-S; outline: as §1
[10] = Minimum inhibitory concentration against Haemophilus influenzae DILL Amp-R; outline: as §1

SMILES	MIC (Staphylococcus aureus [1])	MIC (Staphylococcus aureus [2])	MIC [3]	MIC (Streptococcus pneumoniae [4])	MIC [5]	MIC (Streptococcus pneumoniae [6])	MIC [7]	MIC (Staphylococcus aureus [8])	MIC [9]	MIC [10]
C=CCO[C@]1(C)C[C@@H](C)C(=O)[C@H](C)[C@H]2NC(=O)O[C@]2(C)[C@@H](CC)OC(=O)[C@H](C)[C@@H](O[C@H]2C[C@@](C)(OC)[C@@H](O)[C@H](C)O2)[C@H](C)[C@H]1O[C@@H]1O[C@H](C)C[C@H](N(C)C)[C@H]1O	0.78 µg/mL (≈ 0.976 µM)	> 100 µg/mL	8 µg/mL (≈ 10 µM)	2 µg/mL (≈ 2.5 µM)	> 128 µg/mL	0.03 µg/mL (≈ 0.0375 µM)	> 128 µg/mL	0.2 µg/mL (≈ 0.25 µM)	0.03 µg/mL (≈ 0.0375 µM)	2 µg/mL (≈ 2.5 µM)
CC[C@H]1OC(=O)[C@H](C)C(=O)[C@H](C)[C@@H](O[C@@H]2O[C@H](C)C[C@H](N(C)C)[C@H]2O)[C@](C)(OC/C=C/c2ccc3nnccc3c2)C[C@@H](C)C(=O)[C@H](C)[C@H]2NC(=O)O[C@@]21C	0.05 µg/mL (≈ 0.0652 µM)	> 100 µg/mL	0.5 µg/mL (≈ 0.652 µM)	0.5 µg/mL (≈ 0.652 µM)	1 µg/mL (≈ 1.3 µM)	0.015 µg/mL (≈ 0.0196 µM)	4 µg/mL (≈ 5.22 µM)	0.05 µg/mL (≈ 0.0652 µM)	0.03 µg/mL (≈ 0.0391 µM)	2 µg/mL (≈ 2.61 µM)
CC[C@H]1OC(=O)[C@H](C)[C@@H](O[C@H]2C[C@@](C)(OC)[C@@H](O)[C@H](C)O2)[C@H](C)[C@@H](O[C@@H]2O[C@H](C)C[C@H](N(C)C)[C@H]2O)[C@](C)(OC/C=C/c2cnc3ccccc3c2)C[C@@H](C)C(=O)[C@H](C)[C@H]2NC(=O)O[C@@]21C	3.1 µg/mL (≈ 3.35 µM)	> 100 µg/mL	1 µg/mL (≈ 1.08 µM)	1 µg/mL (≈ 1.08 µM)	8 µg/mL (≈ 8.64 µM)	0.03 µg/mL (≈ 0.0324 µM)	8 µg/mL (≈ 8.64 µM)	0.2 µg/mL (≈ 0.216 µM)	0.03 µg/mL (≈ 0.0324 µM)	2 µg/mL (≈ 2.16 µM)
CC[C@H]1OC(=O)[C@H](C)C(=O)[C@H](C)[C@@H](O[C@@H]2O[C@H](C)C[C@H](N(C)C)[C@H]2O)[C@](C)(OC/C=C/c2cccc3cnccc23)C[C@@H](C)C(=O)[C@H](C)[C@H]2NC(=O)O[C@@]21C	0.1 µg/mL (≈ 0.131 µM)	> 100 µg/mL	0.25 µg/mL (≈ 0.326 µM)	0.25 µg/mL (≈ 0.326 µM)	8 µg/mL (≈ 10.4 µM)	0.008 µg/mL (≈ 0.0104 µM)	32 µg/mL (≈ 41.8 µM)	0.1 µg/mL (≈ 0.131 µM)	0.008 µg/mL (≈ 0.0104 µM)	4 µg/mL (≈ 5.22 µM)
CC[C@H]1OC(=O)[C@H](C)C(=O)[C@H](C)[C@@H](O[C@@H]2O[C@H](C)C[C@H](N(C)C)[C@H]2O)[C@](C)(OC/C=C/c2cnc3ccccc3c2)C[C@@H](C)C(=O)[C@H](C)[C@H]2N(N)C(=O)O[C@]12C	0.1 µg/mL (≈ 0.128 µM)	> 100 µg/mL	0.5 µg/mL (≈ 0.64 µM)	0.25 µg/mL (≈ 0.32 µM)	64 µg/mL (≈ 82 µM)	0.015 µg/mL (≈ 0.0192 µM)	64 µg/mL (≈ 82 µM)	0.1 µg/mL (≈ 0.128 µM)	0.015 µg/mL (≈ 0.0192 µM)	2 µg/mL (≈ 2.56 µM)
CC[C@H]1OC(=O)[C@H](C)[C@@H](O[C@H]2C[C@@](C)(OC)[C@@H](O)[C@H](C)O2)[C@H](C)[C@@H](O[C@@H]2O[C@H](C)C[C@H](N(C)C)[C@H]2O)[C@](C)(OC/C=C/c2cnc3ccccc3c2)C[C@@H](C)C(=O)[C@H](C)[C@@H](O)[C@]1(C)O	3.1 µg/mL (≈ 3.44 µM)	> 100 µg/mL	4 µg/mL (≈ 4.44 µM)	4 µg/mL (≈ 4.44 µM)	128 µg/mL (≈ 142 µM)	0.06 µg/mL (≈ 0.0666 µM)	64 µg/mL (≈ 71 µM)	0.2 µg/mL (≈ 0.222 µM)	0.06 µg/mL (≈ 0.0666 µM)	8 µg/mL (≈ 8.88 µM)
CC[C@H]1OC(=O)[C@H](C)C(=O)[C@H](C)[C@@H](O[C@@H]2O[C@H](C)C[C@H](N(C)C)[C@H]2O)[C@](C)(OC/C=C/c2cccc3ncccc23)C[C@@H](C)C(=O)[C@H](C)[C@H]2NC(=O)O[C@@]21C	0.1 µg/mL (≈ 0.131 µM)	> 100 µg/mL	0.25 µg/mL (≈ 0.326 µM)	0.25 µg/mL (≈ 0.326 µM)	2 µg/mL (≈ 2.61 µM)	0.03 µg/mL (≈ 0.0392 µM)	> 128 µg/mL	0.1 µg/mL (≈ 0.131 µM)	0.03 µg/mL (≈ 0.0392 µM)	8 µg/mL (≈ 10.4 µM)
CC[C@H]1OC(=O)[C@H](C)C(=O)[C@H](C)[C@@H](O[C@@H]2O[C@H](C)C[C@H](N(C)C)[C@H]2O)[C@](C)(OC/C=C/c2ccc3[nH]cnc3c2)C[C@@H](C)C(=O)[C@H](C)[C@H]2NC(=O)O[C@@]21C	0.1 µg/mL (≈ 0.132 µM)	> 100 µg/mL	2 µg/mL (≈ 2.65 µM)	4 µg/mL (≈ 5.3 µM)	8 µg/mL (≈ 10.6 µM)	0.03 µg/mL (≈ 0.0397 µM)	4 µg/mL (≈ 5.3 µM)	0.1 µg/mL (≈ 0.132 µM)	0.03 µg/mL (≈ 0.0397 µM)	4 µg/mL (≈ 5.3 µM)
CC[C@H]1OC(=O)[C@H](C)C(=O)[C@H](C)[C@@H](O[C@@H]2O[C@H](C)C[C@H](N(C)C)[C@H]2O)[C@](C)(OCCNCc2ccccc2)C[C@@H](C)C(=O)[C@H](C)[C@H]2NC(=O)O[C@@]21C	0.39 µg/mL (≈ 0.533 µM)	> 100 µg/mL	2 µg/mL (≈ 2.73 µM)	2 µg/mL (≈ 2.73 µM)	> 128 µg/mL	0.03 µg/mL (≈ 0.041 µM)	> 128 µg/mL	0.2 µg/mL (≈ 0.273 µM)	0.03 µg/mL (≈ 0.041 µM)	2 µg/mL (≈ 2.73 µM)
CC[C@H]1OC(=O)[C@H](C)C(=O)[C@H](C)[C@@H](O[C@@H]2O[C@H](C)C[C@H](N(C)C)[C@H]2O)[C@](C)(OC/C=C/c2cnc3nccnc3c2)C[C@@H](C)C(=O)[C@H](C)[C@H]2NC(=O)O[C@@]21C	0.2 µg/mL (≈ 0.26 µM)	> 100 µg/mL	2 µg/mL (≈ 2.6 µM)	2 µg/mL (≈ 2.6 µM)	1 µg/mL (≈ 1.3 µM)	0.015 µg/mL (≈ 0.0195 µM)	4 µg/mL (≈ 5.21 µM)	0.2 µg/mL (≈ 0.26 µM)	0.015 µg/mL (≈ 0.0195 µM)	4 µg/mL (≈ 5.21 µM)
CC[C@H]1OC(=O)[C@H](C)C(=O)[C@H](C)[C@@H](O[C@@H]2O[C@H](C)C[C@H](N(C)C)[C@H]2O)[C@](C)(OCCNCCCCc2ccccc2)C[C@@H](C)C(=O)[C@H](C)[C@H]2NC(=O)O[C@@]21C	0.2 µg/mL (≈ 0.258 µM)	> 100 µg/mL	2 µg/mL (≈ 2.58 µM)	2 µg/mL (≈ 2.58 µM)	16 µg/mL (≈ 20.7 µM)	0.03 µg/mL (≈ 0.0388 µM)	> 128 µg/mL	0.39 µg/mL (≈ 0.504 µM)	0.125 µg/mL (≈ 0.161 µM)	4 µg/mL (≈ 5.17 µM)
CC[C@H]1OC(=O)[C@H](C)C(=O)[C@H](C)[C@@H](O[C@@H]2O[C@H](C)C[C@H](N(C)C)[C@H]2O)[C@](C)(OC/C=C/c2ccc(OC)cc2)C[C@@H](C)C(=O)[C@H](C)[C@@H](O)[C@]1(C)O	1.56 µg/mL (≈ 2.17 µM)	> 100 µg/mL	2 µg/mL (≈ 2.78 µM)	2 µg/mL (≈ 2.78 µM)	128 µg/mL (≈ 178 µM)	1 µg/mL (≈ 1.39 µM)	64 µg/mL (≈ 88.9 µM)	1.56 µg/mL (≈ 2.17 µM)	0.25 µg/mL (≈ 0.347 µM)	128 µg/mL (≈ 178 µM)
CC[C@H]1OC(=O)[C@H](C)C(=O)[C@H](C)[C@@H](O[C@@H]2O[C@H](C)C[C@H](N(C)C)[C@H]2O)[C@](C)(OC/C=C/c2cnc3sccc3c2)C[C@@H](C)C(=O)[C@H](C)[C@H]2NC(=O)O[C@@]21C	0.05 µg/mL (≈ 0.0648 µM)	> 100 µg/mL	0.25 µg/mL (≈ 0.324 µM)	0.25 µg/mL (≈ 0.324 µM)	0.5 µg/mL (≈ 0.648 µM)	0.004 µg/mL (≈ 0.00518 µM)	4 µg/mL (≈ 5.18 µM)	0.05 µg/mL (≈ 0.0648 µM)	0.008 µg/mL (≈ 0.0104 µM)	2 µg/mL (≈ 2.59 µM)
CC[C@H]1OC(=O)[C@H](C)C(=O)[C@H](C)[C@@H](O[C@@H]2O[C@H](C)C[C@H](N(C)C)[C@H]2O)[C@](C)(OC/C=C/c2cncc3ccccc23)C[C@@H](C)C(=O)[C@H](C)[C@H]2NC(=O)O[C@@]21C	0.1 µg/mL (≈ 0.131 µM)	> 100 µg/mL	0.125 µg/mL (≈ 0.163 µM)	0.25 µg/mL (≈ 0.326 µM)	64 µg/mL (≈ 83.6 µM)	0.004 µg/mL (≈ 0.00522 µM)	8 µg/mL (≈ 10.4 µM)	0.1 µg/mL (≈ 0.131 µM)	0.004 µg/mL (≈ 0.00522 µM)	2 µg/mL (≈ 2.61 µM)
CC[C@H]1OC(=O)[C@H](C)C(=O)[C@H](C)[C@@H](O[C@@H]2O[C@H](C)C[C@H](N(C)C)[C@H]2O)[C@](C)(OCCNCCCc2ccccc2)C[C@@H](C)C(=O)[C@H](C)[C@H]2NC(=O)O[C@@]21C	0.2 µg/mL (≈ 0.263 µM)	> 100 µg/mL	2 µg/mL (≈ 2.63 µM)	0.5 µg/mL (≈ 0.658 µM)	16 µg/mL (≈ 21.1 µM)	0.03 µg/mL (≈ 0.0395 µM)	64 µg/mL (≈ 84.2 µM)	0.2 µg/mL (≈ 0.263 µM)	0.03 µg/mL (≈ 0.0395 µM)	4 µg/mL (≈ 5.26 µM)
